An excerpt weighted towards active compounds, which were near 3.5% of everything screened.
PAFAH1B2 inh: PAFAH1B2 enzyme inhibitors, primary screen, biochemical, fluorescence polarization, human; actives 1.2% (n = 340,000); Platelet-activating factor acetylhydrolase IB subunit alpha2 (Homo sapiens), P68402; recombinant PAFAH1B2, FP-rhodamine activity probe; inhibition, % at 3.39 µM;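 active = inhibition above the mean of all tested compounds plus 3 SD, cut at about 24% in these data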;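 also: 0% = enzyme with DMSO and 100% = wells lacking PAFAH1B2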
PREPL inh: PREPL enzyme inhibitors, primary screen, biochemical, fluorescence polarization | Prolyl endopeptidase-like (Homo sapiens), Q4J6C6 | recombinant PREPL, fluorescence polarization activity-based probe | inhibition, % at 5.96 µM | actives 0.68% (n = 320,000) | AID 2751, 2010;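 also: 0% = enzyme with DMSO and 100% = wells lacking enzyme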
Target sequence (Q4J6C6 whole entry, looked up): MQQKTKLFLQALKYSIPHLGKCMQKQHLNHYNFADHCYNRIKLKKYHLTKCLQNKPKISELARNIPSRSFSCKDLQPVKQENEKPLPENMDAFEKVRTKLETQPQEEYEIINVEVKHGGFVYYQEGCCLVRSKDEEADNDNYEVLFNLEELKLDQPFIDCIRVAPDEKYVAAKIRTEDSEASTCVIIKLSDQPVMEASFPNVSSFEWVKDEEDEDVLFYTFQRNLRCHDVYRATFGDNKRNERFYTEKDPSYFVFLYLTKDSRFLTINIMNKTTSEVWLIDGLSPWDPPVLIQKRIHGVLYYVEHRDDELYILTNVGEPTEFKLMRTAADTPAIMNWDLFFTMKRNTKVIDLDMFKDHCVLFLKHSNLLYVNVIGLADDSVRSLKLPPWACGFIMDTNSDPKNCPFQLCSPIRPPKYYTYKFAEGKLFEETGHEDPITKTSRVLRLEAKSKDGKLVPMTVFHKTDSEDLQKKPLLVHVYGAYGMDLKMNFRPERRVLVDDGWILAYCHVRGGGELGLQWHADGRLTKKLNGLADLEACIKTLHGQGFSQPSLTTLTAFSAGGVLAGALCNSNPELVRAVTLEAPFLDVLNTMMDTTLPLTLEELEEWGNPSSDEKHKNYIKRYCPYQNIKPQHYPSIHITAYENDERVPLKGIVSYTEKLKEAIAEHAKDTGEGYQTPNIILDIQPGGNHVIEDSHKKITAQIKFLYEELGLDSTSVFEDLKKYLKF
PAFAH2 FP inh: PAFAH2 enzyme inhibitors, primary screen, biochemical, fluorescence polarization, human. Platelet-activating factor acetylhydrolase 2, cytoplasmic (Homo sapiens), Q99487. inhibition, % at 3.39 µM. actives 0.99% (n = 340,000). recombinant PAFAH2, FP-rhodamine activity probe. AID 492956, 2010;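 active = inhibition above the mean over all tested compounds plus 3 SD, cut at about 30% in these data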;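 also: inhibitors block probe labeling of enzyme so polarization drops; 0% = enzyme with DMSO and 100% = wells lacking PAFAH2 protein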
PAFAH1B3 inh: PAFAH1B3 enzyme inhibitors, primary screen, biochemical, fluorescence polarization, human. AID 492972, 2010. recombinant PAFAH1B3, FP-rhodamine probe. Platelet-activating factor acetylhydrolase IB subunit alpha1 (Homo sapiens), Q15102. actives 0.28% (n = 340,000). inhibition, % at 3.39 µM;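 active = inhibition above the screen-wide average of all tested compounds plus 3 SD, cut at about 25% in these data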;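 also: 0% = enzyme with DMSO only and 100% = wells lacking PAFAH1B3 protein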
Apaf1 inhib: inhibitors of human Apaf-1 apoptosome, primary screen, biochemical, DEVD-Rh110 fluorescence, uHTS; Apoptotic protease-activating factor 1 (Homo sapiens), O14727; reconstituted apoptosome caspase-3 activity; inhibition, % at 20 µM; actives 0.71% (n = 330,000); AID 489030, 2010; active = inhibition of at least 40% at 20 µM;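 also: plate controls were DMSO wells for no effect and DEVD-CHO caspase inhibitor wells for full effect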
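Material: cell-free apoptosome with Apaf-1, procaspase-3 and caspase-9; Buffer or medium: Hepes pH 7.5 with detergent and BSA; Reagent: cytochrome c trigger plus (Z-DEVD)2-Rh110 caspase-3 substrate; Times: compound with Apaf-1, dATP, procaspase-3 30 min, then 50 min reaction, room temperature; Technique: Rh110 fluorescence intensity.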
pPAFAH inh: pPAFAH enzyme inhibitors, primary screen, biochemical, fluorescence polarization, human; AID 463082, 2010; actives 1.5% (n = 330,000); recombinant pPAFAH, FP-rhodamine probe fluorescence polarization; inhibition, % at 3.39 µM; Platelet-activating factor acetylhydrolase (Homo sapiens), Q13093;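 active = inhibition above the mean inhibition across the screen plus 3 SD, cut at about 25% in these data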;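 also: inhibitors block binding of the rhodamine activity-based probe so polarization drops; 0% = enzyme with DMSO and 100% = wells lacking pPAFAH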
PREPL inh cf: human PREPL enzyme inhibitors, confirmation, biochemical, fluorescence polarization; shares compounds with PREPL inh; recombinant PREPL, fluorescence polarization activity probe; inhibition, % at 5.96 µM; actives 67% (n = 2,000); AID 2803, 2010;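 also: 0% = protein with DMSO and 100% = wells lacking protein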
The depositor's hits bear a star; . = no result given. Rule as the data show it, unless noted: active = inhibition above about 43%; inactive = the rest.

SMILES | PAFAH1B2 inh | PREPL inh | PAFAH2 FP inh | PAFAH1B3 inh | Apaf1 inhib | pPAFAH inh | PREPL inh cf
COc1ccc(C2c3ccc4ccccc4c3Oc3ncn(CCCN(C)C)c(=N)c32)cc1 (centres undefined) | 0.9 | 44.7* | 0.9 | 7.8 | 16.9 | 1.8 | 42.1
Cc1ccsc1C(=O)NNC(=O)c1cccc(S(=O)(=O)N2CCCC2)c1 | -0.6 | 6.5 | 4.5 | 5.8 | -7.3 | -0.7 | .
COC(=O)CCC(=O)OC1(C)C(=O)C2=CN(C(CO)CO)C(c3ccc(OC)cc3)=CC2=C(Br)C1=O (centres undefined) | . | 58.4* | . | . | 81.1* | 3.4 | 40.1
CCN(CC(=O)Nc1ccc2c(c1)OCCO2)C(=O)/C=C/c1cccc(OC)c1OC | -0.7 | 6.5 | 2.5 | -7.8 | 10.7 | -4.3 | .
CNC(=O)c1ccc(-c2sc3nc(N4CCOCC4)c4c(c3c2N)CCCC4)o1 | 0.6 | 47.5* | -2.2 | 2.9 | 31.0 | 27.0* | 31.8
Clc1ccc2nncn2n1 | 2.9 | 12.0 | 7.0 | -11.4 | -2.4 | 6.2 | .
CCNC(=O)COc1ccc(OCc2ccccc2)cc1 | 9.8 | -3.2 | 2.9 | 0.7 | -21.5 | 5.0 | .
C#CCOCCOCCOCCNc1nc(N2CCN(C(=O)[C@H](CCCCN)n3cc([C@@H](N)CO)nn3)CC2)nc(N2CCN(C(=O)[C@H](Cc3cc4ccccc4[nH]3)n3cc([C@@H](N)Cc4ccc(O)cc4)nn3)CC2)n1 | . | 55.2* | . | . | 55.3* | 1.8 | 50.3*
C[C@H](CO)N1C[C@H](C)[C@@H](CN(C)Cc2ccncc2)Oc2c(NS(=O)(=O)c3cn(C)cn3)cccc2C1=O | 0.0 | 1.2 | -9.8 | -2.9 | 7.9 | -3.0 | .
CCCCN(C(=O)CSc1ncn[nH]1)c1c(N)n(Cc2ccccc2)c(=O)[nH]c1=O | -0.4 | 18.2 | 2.3 | -0.5 | 6.8 | -3.8 | .
Cc1cc(N/N=C/c2ccc(O)cc2)c2cccc(C)c2n1 | 4.7 | 59.2* | 8.6 | 3.3 | 20.2 | 3.3 | 55.8*
COc1ccc(C2CC(c3ccccc3)=NN2C(=O)COC(=O)c2ccc(S(C)(=O)=O)cc2)cc1 (centres undefined) | -0.8 | 3.5 | -6.6 | 2.0 | 1.7 | 2.9 | .
CC(C)[C@H](NC(=O)c1ccc([N+](=O)[O-])cc1Cl)C(=O)N1CCN(C/C=C/c2ccccc2)CC1 | 1.1 | 46.9* | 3.4 | 1.0 | 8.2 | 4.3 | 39.5
Cc1cccnc1NC(=O)CCc1c[nH]c2ccccc12 | 3.4 | 46.1* | 3.1 | 3.4 | -1.9 | 4.6 | 41.8
CCOC(=O)C1CCCN(C(=O)CC(c2ccccc2)c2ccccc2)C1 (centres undefined) | -1.5 | 10.2 | 6.6 | 3.4 | 2.1 | 2.1 | .
CN1Cc2sc(NC(=S)NC(=O)c3ccccc3)c(C#N)c2CC1(C)C | . | 58.4* | . | . | 18.5 | 16.1 | 18.8
CC12CCC(=O)N1C(C(=O)NNC(=O)c1ccc(Br)cc1)CS2 (centres undefined) | -1.4 | 0.5 | -4.4 | -0.9 | -7.3 | 0.1 | .
CCOc1ccccc1/C=N/n1nnnc1N | -0.8 | 0.1 | -5.8 | 4.5 | -8.2 | 3.3 | .
Cc1ccc(-n2cccc2C(=S)N=P(N(C)C)(N(C)C)N(C)C)cc1 | 11.2 | 44.3* | 7.5 | 7.5 | -5.9 | -4.7 | 37.4
NNc1ncnc2sc3c(c12)CCC3 | 3.5 | 43.9* | 1.4 | 12.2 | -7.7 | 7.3 | 21.9
CC(=O)OC[C@]12CC[C@H]3[C@@](C)(CC[C@H]4C(C)(C)CCC[C@]34C)[C@@H]1C[C@@H](C1=CC(=O)O[C@@H]1OC(C)=O)O2 | . | 16.1 | . | . | 8.1 | 6.5 | .
O=C(COC(=O)Cc1ccc(S(=O)(=O)N2CCOCC2)s1)Nc1ccc([N+](=O)[O-])cc1 | 3.4 | 45.4* | -3.0 | -1.5 | -8.6 | 11.2 | 38.1
CNC(=O)/C(C#N)=C/c1c(N2CCN(c3ccc(OC)cc3)CC2)nc2c(C)cccn2c1=O | -4.9 | 52.2* | 10.1 | 8.9 | 8.6 | 7.3 | 43.9*
COc1cc(/C=C2\C(=O)N(c3ccc(S(N)(=O)=O)cc3)N=C2C)ccc1OC(=O)c1ccco1 | 2.8 | 53.9* | 10.0 | 2.0 | 90.7* | 4.4 | 83.0*
CCOc1ccccc1C=NN1CCCCCC1 | 3.3 | . | -3.1 | -0.2 | . | . | .
SMILES | PAFAH1B2 inh | PREPL inh | PAFAH2 FP inh | PAFAH1B3 inh | Apaf1 inhib | pPAFAH inh | PREPL inh cf
Oc1ccccc1CNCCCN1CCOCC1 | 0.2 | -9.1 | 0.4 | 4.9 | 4.1 | 0.5 | .
O=c1oc(-c2ccc(O)c(O)c2)cc2cccc(O)c12 | -0.7 | 66.8* | 17.4 | 2.2 | -0.2 | 25.1* | 37.8
CCOC(=O)c1ccc[n+](C(C)C(=O)c2ccc(-c3ccccc3)cc2)c1 (centres undefined) | 7.1 | 61.5* | -6.4 | 7.5 | 6.5 | 0.2 | 48.5*
CS(=O)(=O)c1ccc(Cl)c(NC(=O)CSC(=S)N2CCCC2)c1 | 3.0 | -7.4 | -2.1 | 6.8 | -6.2 | -3.2 | .
COc1c(O)ccc(/C=C(\C#N)c2nc3ccccc3[nH]2)c1[N+](=O)[O-] | 2.2 | 55.9* | 4.5 | 8.8 | 17.0 | 19.5 | 16.1
N#CC1=C(N)OC2=C(CC/C2=C\c2ccccc2Cl)C1c1ccccc1Cl (centres undefined) | -2.5 | -18.1 | -6.4 | -10.8 | 1.9 | 18.6 | .
COC(=O)Cc1c(C(=O)OC)nnn1-c1ccc(OC(F)(F)F)cc1 | 0.0 | 2.9 | -1.9 | 4.8 | -5.1 | 5.5 | .
NC(=O)CC(NC(=O)c1ccc(Br)cc1)c1ccc(N2CCCCCCC2)c([N+](=O)[O-])c1 (centres undefined) | 3.1 | 11.5 | 8.5 | 5.3 | 18.5 | 12.7 | .
CN(CC(=O)Nc1ccc(Cl)c(C(F)(F)F)c1)C(=O)Cc1n[nH]c(=O)c2ccccc12 | 1.0 | 56.8* | 4.1 | -2.4 | 18.1 | 11.4 | 14.6
CC(C)c1ccc(CNc2ccc(N3CCOCC3)cc2)cc1 | 3.0 | 51.8* | -1.4 | 4.7 | 36.3 | 19.8 | 55.3*
O=C(NCc1ccccc1)c1cccc(S(=O)(=O)N2CCCCC2)c1 | 2.4 | 7.6 | -1.0 | 2.0 | 3.8 | 13.5 | .

Screening data deposited in PubChem BioAssay by several laboratories.
